Vif inh = inhibitors of HIV Vif. HEK293T cells, Vif self-association by quenched fluorescence, imaging, 24 h. inhibition, % at 7.49 µM. actives 0.35% (n = 340,000); in the data active = inhibition above about 50%, passing the limit was not always enough
SR-BI DiI inh = mouse SR-BI HDL lipid transfer inhibition; inhibition, % at 12.5 µM; Q61009; AID 488896; actives 0.96% (n = 320,000); ldlA[mSR-BI] CHO cells, DiI-HDL uptake fluorescence, 3 h;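 active = mean replicate inhibition of at least 70% and a set share of replicates each scoring 70 or more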;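 note: 0% = median of neutral control wells and 100% = median of positive control wells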
Target sequence (Q61009 whole entry, looked up): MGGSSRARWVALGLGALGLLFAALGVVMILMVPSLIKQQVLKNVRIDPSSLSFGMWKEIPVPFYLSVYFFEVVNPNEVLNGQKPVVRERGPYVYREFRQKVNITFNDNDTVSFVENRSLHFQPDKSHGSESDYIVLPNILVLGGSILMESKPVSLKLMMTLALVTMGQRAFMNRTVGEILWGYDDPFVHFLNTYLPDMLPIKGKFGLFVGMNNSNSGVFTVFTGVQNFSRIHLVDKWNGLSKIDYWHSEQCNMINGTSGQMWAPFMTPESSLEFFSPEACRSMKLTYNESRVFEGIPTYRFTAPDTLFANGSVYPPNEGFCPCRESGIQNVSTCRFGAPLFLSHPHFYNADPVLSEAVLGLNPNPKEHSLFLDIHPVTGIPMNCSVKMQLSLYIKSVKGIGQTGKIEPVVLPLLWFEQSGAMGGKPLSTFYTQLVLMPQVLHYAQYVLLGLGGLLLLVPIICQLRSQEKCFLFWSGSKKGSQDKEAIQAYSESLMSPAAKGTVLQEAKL
H9c2 TAG inh = reduces triacylglycerol accumulation in H9c2 cells | Nile Red lipid (TAG) fluorescence; cells loaded with 200 µM oleic acid | inhibition, % at 12.5 µM | actives 0.66% (n = 230,000);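 active = pattern-corrected inhibition of lipid staining of at least 50% with the nuclear-stain viability signal not falling by more than 50%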;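 note: 0% = DMSO wells and 100% = triacsin C control wells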
SR-BI DiI-HDL act = activators of SR-BI mediated HDL lipid uptake; AID 504775; actives 0.096% (n = 320,000); CHO ldlA[mSR-BI] cells, DiI-HDL uptake fluorescence, 3 h; 100 = double the neutral-control signal; activation, % at 12.5 µM;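 active = mean replicate activation of at least 60% and every replicate at or above 60%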;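 note: 0% = median plate neutral-control signal and 100% = twice that signal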
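System: CHO ldlA[mSR-BI] cells / Medium: HEPES-buffered (25 mM, pH 7.4) F12 plus 0.5% BSA / Probe or stimulus: labelled HDL, 10 µg/mL / Doses: single compound concentration, delivered by pin transfer / Schedule: 3 h, 37 °C / Measured by: DiI fluorescence, bottom read / Measure: cell-associated DiI fluorescence as measure of HDL uptake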
SMARCA2 act = activators of SMARCA2 function; actives 1% (n = 370,000); MG213 cells, MMTV-luciferase reporter, dexamethasone, overnight; activation, % at 9.1 µM; in the data active = activation above about 7.8%;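 note: 0% = vehicle wells and 100% = reference activator wells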
H9c2 TAG conf = confirmation of triacylglycerol accumulation inhibitors; shares compounds with H9c2 TAG inh; H9c2 lipid accumulation, Nile Red fluorescence; cells loaded with 200 µM oleic acid; inhibition, % at 12.5 µM; actives 71% (n = 990);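 active = mean inhibition across replicates of 40% or more; inactive = mean inhibition below 40%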;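 note: plate controls were DMSO only wells for no effect and Triacsin C treated wells for full effect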
* hit, by the source's call; . = no result shown; ! = not confirmed by another sample. Most compounds without a hit are left out; they make up all but 2.5% or so of the library.

SMILES	Vif inh	SR-BI DiI inh	H9c2 TAG inh	SR-BI DiI-HDL act	SMARCA2 act	H9c2 TAG conf
CCOC(=O)c1sc2nc(CSc3ccccc3)nc(NCCN(C)C)c2c1C	-5	-29	52*	29	3	62*
CC(=O)Nc1cccc(-c2ccnc3c2CC(C)(C(=O)NCc2cccc(Cl)c2)O3)c1 (stereo not given)	-7	.	20	.	2	.
Cc1ccc(CC2(OCCN(C)C)CCC(C(C)(C)C)CC2)cc1 (stereo not given)	-7	-9	84*	9	-4	63*
Oc1ccccc1-c1cc(-c2ccc(F)cc2)n[nH]1	11	21	-28	-21	3	.
COc1ccc(-c2sc3ccc(N4CCOCC4)cc3c2-c2ccc(O)cc2)cc1	.	59	-4	-59	-1	.
C=C(C)c1cccc(C(C)(C)NC(=O)N2CCC(C(N)=O)CC2)c1	13	-14	59*	14	-2	7
OC1CC2CCC(C1)N2CCCN1c2ccccc2Sc2ccc(Cl)cc21 (stereo not given)	24	-15	104*	15	3	79*
Cc1nn(-c2ccc([N+](=O)[O-])cc2)c2c1C(c1ccc(OC(F)F)cc1)N1C(=N2)C(=O)Nc2ccccc21 (stereo not given)	-2	30	65*	-30	1	69*
COc1ccc2oc(C(=O)OCC(=O)NC3(C#N)CCCC3)c(C)c2c1	3	-23	11	23	-1	.
CCCCCCSc1ccc([C@H]2N[C@@](CC(C)C)(C(=O)OC)[C@H]3C(=O)N(C)C(=O)[C@@H]23)cc1OC	-3	3	64*	-3	2	55*
CCOC(=O)CN(C(=O)CSc1nnc2c(n1)[nH]c1ccccc12)c1ccccc1	-20	0	51*	0	-1	29
C[C@@H]1ON(C)[C@H]2C[C@H]3c4[nH]c5c(-c6ccccc6)cccc5c4CCN3C[C@@H]12	.	.	.	.	4	.
CCOc1ccc(CCNC(=O)CCc2nc(-c3ccc(OC)cc3)no2)cc1OCC	-4	17	52*	-17	0	39
CCOC(=O)c1[nH]c2ccc(OCC)cc2c1NC(=O)CN1CCN(c2ccccc2)CC1	9	35	58*	-35	2	41*
Cc1ccc(NC(=O)COC(=O)c2ccc3c(c2)NC(=O)C2CCCN32)cc1 (stereo not given)	-3	35	66*	-35	-4	22
CCOc1ccccc1NC(=O)CCC(=O)Nc1ccccc1OCC	.	10	59*	-10	-4	49*
Cc1ccc(Cn2cc(COC(=O)NCCc3c[nH]c4ccccc34)nn2)cc1	.	.	.	.	-2	.
O=C(NCc1ccccc1)c1onc(CSc2ccccc2)c1C(=O)NCC1CC1	-13	-4	-1	4	1	.
COc1cc(NC(=O)c2nccnc2N)cc(C(=O)Nc2cccc(C(F)(F)F)c2)c1	-14	51	61*!	-51	-2	35
C=CCN1C(=O)c2n[nH]c(C)c2C1c1ccc(C)cc1 (stereo not given)	.	.	.	.	3	.
COc1cc2c3c(c1)c(C1=NC(=S)NC1=O)c(O)n3C(C)(C)C=C2C	-15	-28	83*	28	-1	66*
CON(C)C(=O)C(C)(C)CC#CCN(CC#Cc1ccccc1)S(=O)(=O)c1ccc(C)cc1	.	.	.	.	-5	.
COc1ccc2[nH]c3c(c2c1)CCN1C(=O)C(CC(=O)NCCN2CCOCC2)C[C@H](C(=O)N2CCCCC2)[C@@]31CCc1ccccc1 (stereo not given in full)	9	-30	3	30	-2	.
O=C(NCc1ccco1)C1CCN(S(=O)(=O)c2ccccc2C(F)(F)F)CC1	5	10	-5	.	0	.
CCN(C(=O)C1CCCN(c2nnc(-n3cccc3)s2)C1)c1ccccc1C (stereo not given)	.	.	.	.	-7	.
SMILES	Vif inh	SR-BI DiI inh	H9c2 TAG inh	SR-BI DiI-HDL act	SMARCA2 act	H9c2 TAG conf
COc1cc(/C=N/Nc2ccccc2)ccc1O	.	4	.	-4	-2	.
O=C(Nc1ccc(-c2csc(Nc3cccc(C(F)(F)F)c3)n2)cc1)c1ccccc1	-11	97*	51*	-97	2	63*
CN(C)CCNC=C(C(=O)Nc1ccc(Cl)cc1Cl)C(=O)Nc1ccc(Cl)cc1Cl	7	-82	102*	82*	0	92*
COCCCn1c(C(=O)Nc2ccc3c(c2)OCO3)cc2c(=O)n3cccc(C)c3nc21	-1	.	69*	.	-2	28
COC(=O)c1cc(C(=O)N2CCN(c3ccccc3OC)CC2)cc([N+](=O)[O-])c1	22	38	51*	-38	0	85*
C[C@H]1C2CC(OC(=O)Nc3ccc(C(F)(F)F)cc3)C(C2)[C@H]2CCCCN21 (stereo not given in full)	.	.	.	.	-3	.
CCN(C(=O)COC(=O)c1ccc([N+](=O)[O-])o1)c1cccc2ccccc12	-10	-9	69*	9	4	88*
CCOC(=O)C1=C(C(=O)OCC)C2N(Cc3ccc(C(F)(F)F)cc3)c3ccccc3[C@@]23C[C@@H](C(=O)OC)N(S(=O)(=O)c2ccccc2C)C3=N1 (stereo not given in full)	.	.	.	.	-6	.
Cc1ccc(C(=O)Nc2cc(C)c(OCC(=O)N3CCOCC3)c(C)c2)cc1	.	-5	63*	5	1	42*
Oc1[nH]c2ccccc2c1N=Nc1ccccn1	-11	-3	1	3	-1	.
CCc1nnc(NS(=O)(=O)c2ccc(NC(=O)c3ccc([N+](=O)[O-])s3)cc2)s1	7	.	67*	.	-2	8
COc1ccc(OC)c(C2=Nn3c(nnc3-c3cc(OC)c(OC)c(OC)c3)SC2)c1	7	67	.	-67	1	.
COc1cc2c(cc1OC)CN(c1ccc([N+](=O)[O-])cc1C#N)CC2	1	64	.	-64	-2	.
COc1ccc(C(=O)Nc2ccc(Cl)cc2C(=O)NCc2ccco2)cc1	13	44	61*	-44	-5	73*
C[C@H](CO)N1C[C@H](C)[C@@H](CN(C)C(=O)Nc2ccc(C(C)(C)C)cc2)OCc2cn(nn2)CCCC1=O	.	.	.	.	1	.
C[C@H]1CCCCO[C@H](CN(C)CC2CCCCC2)[C@@H](C)CN([C@@H](C)CO)C(=O)c2cc(NS(=O)(=O)c3ccccc3)ccc2O1	5	.	57*	.	-3	58*
